From ChEMBL document CHEMBL4002602, “Design, Synthesis of Novel, Potent, Selective, Orally Bioavailable Adenosine A2A Receptor Antagonists and Their Biological Evaluation” (J Med Chem, 2017) come the findings set out here.

Structures are written as SMILES.

Data set [1] can be described thus: Ratio of AUC (0 to t) in Wistar rat brain to AUC (0 to t) in Wistar rat plasma at 10 mg/kg administered through oral gavage by LC/MS/MS analysis. It counts as ADME, organism-based. The settings on record: brain and plasma, read-out: Ratio AUC. Summed up:
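Male Wistar rats (230 ± 15 g), fasted overnight, water ad libitum; single oral dose of 10 mg/kg as suspension in 1% Tween 80/0.5% NaCMC, n=4. Blood and brain collected by discrete sampling at 0.5, 2, 4 and 8 h post dose. Brain washed in PBS and homogenised, plasma and homogenate precipitated with acetonitrile plus internal standard, LC/MS/MS; AUC0-t from non-compartmental analysis.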

In data set [2] the target is Voltage-gated inwardly rectifying potassium channel KCNH2 (Homo sapiens, UniProt Q12809). The data set can be described thus: Inhibition of [3H]-astemizole binding to human ERG at 10 uM after 2 hrs by liquid scintillation counting method relative to control. The settings on record: 2 h, 10 µM.
Chain of Voltage-gated inwardly rectifying potassium channel KCNH2 (Q12809 whole entry): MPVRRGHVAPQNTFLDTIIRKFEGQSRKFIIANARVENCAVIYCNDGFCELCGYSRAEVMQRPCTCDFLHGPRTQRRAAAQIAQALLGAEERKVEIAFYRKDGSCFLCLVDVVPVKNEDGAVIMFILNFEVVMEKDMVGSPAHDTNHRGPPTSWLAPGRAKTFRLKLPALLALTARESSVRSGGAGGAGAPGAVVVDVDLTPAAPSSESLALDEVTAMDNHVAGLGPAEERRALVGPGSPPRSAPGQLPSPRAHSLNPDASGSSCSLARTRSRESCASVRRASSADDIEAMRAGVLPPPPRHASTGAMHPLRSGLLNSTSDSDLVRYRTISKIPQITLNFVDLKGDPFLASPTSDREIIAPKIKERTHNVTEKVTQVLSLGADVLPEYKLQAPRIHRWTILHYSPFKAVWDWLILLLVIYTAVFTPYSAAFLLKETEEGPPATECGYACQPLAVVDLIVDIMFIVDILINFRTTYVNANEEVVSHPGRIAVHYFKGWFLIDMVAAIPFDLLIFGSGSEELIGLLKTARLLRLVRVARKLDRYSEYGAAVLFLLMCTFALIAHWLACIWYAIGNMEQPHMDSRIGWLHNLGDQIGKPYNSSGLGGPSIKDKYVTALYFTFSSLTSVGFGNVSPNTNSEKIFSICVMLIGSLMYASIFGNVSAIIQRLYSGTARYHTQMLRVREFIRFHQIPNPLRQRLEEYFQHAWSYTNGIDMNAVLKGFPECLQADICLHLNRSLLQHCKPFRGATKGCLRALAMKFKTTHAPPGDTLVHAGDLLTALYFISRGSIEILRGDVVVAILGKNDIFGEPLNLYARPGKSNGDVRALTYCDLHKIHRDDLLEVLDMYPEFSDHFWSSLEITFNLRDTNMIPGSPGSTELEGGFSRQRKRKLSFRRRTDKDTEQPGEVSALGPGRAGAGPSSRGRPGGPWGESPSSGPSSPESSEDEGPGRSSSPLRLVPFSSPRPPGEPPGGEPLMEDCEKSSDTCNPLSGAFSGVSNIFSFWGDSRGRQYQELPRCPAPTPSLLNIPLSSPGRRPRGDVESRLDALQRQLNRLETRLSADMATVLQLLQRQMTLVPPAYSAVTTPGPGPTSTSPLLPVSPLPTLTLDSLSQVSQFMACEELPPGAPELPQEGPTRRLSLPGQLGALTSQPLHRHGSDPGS

In the case of `CCN(CC)C1CCC(C)(C(=O)Nc2nc3c(OC)ccc(N4CCOCC4)c3s2)CC1` (configuration not stated), the Kp in data set [1] was 0.25. For the compound `COc1ccc(N2CCOCC2)c2sc(NC(=O)C3(C)CCC(C)(O)CC3)nc12` (configuration not stated), in data set [2], the “inhibition (INH)” value was “Not Active”.
